Here are results for one molecule from ChEMBL document CHEMBL4354843, “Structure-Based Design of a Potent and Selective Covalent Inhibitor for SRC Kinase That Targets a P-Loop Cysteine” (J Med Chem, 2020).

Activity calls are given as the source filed them. The calls are words filed in the database; no cut-off is given here.

In experiment [1] the target is Cyclin-dependent kinase 16 (Homo sapiens) (UniProt Q00536). In words: Binding affinity to wild-type human partial length PCTK1 (G160 to A474 residues) expressed in mammalian expression system assessed as residual binding level at 1 uM by Kinomescan method relative to control.
Cyclin-dependent kinase 16 (Homo sapiens), sequence (Q00536 whole entry, the tested form may be a part): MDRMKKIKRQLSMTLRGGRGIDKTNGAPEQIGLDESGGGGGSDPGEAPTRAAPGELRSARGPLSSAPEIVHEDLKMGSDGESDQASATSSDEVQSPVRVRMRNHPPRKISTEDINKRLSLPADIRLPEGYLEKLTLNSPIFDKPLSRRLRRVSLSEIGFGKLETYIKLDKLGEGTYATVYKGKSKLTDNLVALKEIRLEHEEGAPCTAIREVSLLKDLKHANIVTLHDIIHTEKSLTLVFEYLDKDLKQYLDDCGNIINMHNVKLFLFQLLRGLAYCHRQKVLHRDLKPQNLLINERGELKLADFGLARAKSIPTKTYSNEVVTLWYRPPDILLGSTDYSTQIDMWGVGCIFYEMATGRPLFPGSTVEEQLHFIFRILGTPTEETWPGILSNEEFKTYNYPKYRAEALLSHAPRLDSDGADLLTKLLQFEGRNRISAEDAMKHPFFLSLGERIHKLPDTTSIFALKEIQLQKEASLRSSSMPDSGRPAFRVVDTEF
The test system of experiment [2] is Epidermal growth factor receptor (Homo sapiens), P00533 [L858R]. In words: Binding affinity to human partial length EGFR L858R mutant (R669 to V1011 residues) expressed in bacterial expression system assessed as residual binding level at 1 uM by Kinomescan method relative to control. The essentials: (§1)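 KinomeScan active site-directed competition binding panel (468 kinases), compound tested at 1 μM. Result expressed as remaining kinase signal versus DMSO control (percent of control).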

Experiment [3] has as its target Serine/threonine-protein kinase MARK2 (Homo sapiens) (UniProt Q7KZI7). In words: Binding affinity to wild-type human partial length MARK2 (M1 to R450 residues) expressed in bacterial expression system assessed as residual binding level at 1 uM by Kinomescan method relative to control.
Experiment [4] deals with Serine/threonine-protein kinase 25 (Homo sapiens) (UniProt O00506). Kind of experiment: Binding affinity to wild-type human partial length YSK1 (V14 to H295 residues) expressed in bacterial expression system assessed as residual binding level at 1 uM by Kinomescan method relative to control.
Serine/threonine-protein kinase 25 (Homo sapiens), sequence (O00506 whole entry, looked up, the tested form may be a part): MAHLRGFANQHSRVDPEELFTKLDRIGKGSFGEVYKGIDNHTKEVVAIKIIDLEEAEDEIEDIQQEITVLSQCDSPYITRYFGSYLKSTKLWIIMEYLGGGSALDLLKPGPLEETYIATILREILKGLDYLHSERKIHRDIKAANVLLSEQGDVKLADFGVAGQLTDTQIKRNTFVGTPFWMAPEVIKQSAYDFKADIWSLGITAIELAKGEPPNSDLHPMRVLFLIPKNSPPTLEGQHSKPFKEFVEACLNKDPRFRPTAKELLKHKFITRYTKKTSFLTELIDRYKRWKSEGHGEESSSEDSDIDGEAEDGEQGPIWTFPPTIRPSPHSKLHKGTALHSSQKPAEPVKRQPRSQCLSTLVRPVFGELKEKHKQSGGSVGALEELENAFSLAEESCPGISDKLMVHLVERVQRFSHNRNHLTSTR
Experiment [5] addresses Myosin light chain kinase (Homo sapiens) (UniProt Q32MK0). In words: Binding affinity to wild-type human partial length MLCK (D488 to K800 residues) expressed in bacterial expression system assessed as residual binding level at 1 uM by Kinomescan method relative to control.
Experiment [6] deals with Dual specificity mitogen-activated protein kinase kinase; MEK1/2 (Homo sapiens) (UniProt P36507+Q02750). In words: Inhibition of MEK1/2 in human NCI-H1975 cells assessed as blocking of MEK1/2 pulldown at 1 uM in presence of TL13-68 incubated for 2 hrs by Western blot analysis. It counts as cell-based. In outline:
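H1975 or HCC827 cells treated with 1 μM compound or DMSO for 2 h, rinsed twice in cold PBS, and lysed in M-PER with protease/phosphatase inhibitors. Lysate rocked overnight at 4 °C with 1 μM TL13-68, then streptavidin pulldown with five cold washes. Bound kinases detected by Western blot. Two independent experiments.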

The target of experiment [7] is Cyclin-dependent kinase 11B (Homo sapiens) (UniProt P21127). Kind of experiment: Binding affinity to wild-type human partial length CDC2L1 (P353 to G692 residues) expressed in bacterial expression system assessed as residual binding level at 1 uM by Kinomescan method relative to control.
Experiment [8] concerns the target Tyrosine-protein kinase JAK2 (Homo sapiens) (UniProt O60674). Kind of experiment: Binding affinity to wild-type human partial length JAK2 JH1 catalytic domain (A829 to G1132 residues) expressed in mammalian expression system assessed as residual binding level at 1 uM by Kinomescan method relative to control. In outline: (§2)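 Active-site-directed competition binding panel of 468 kinases (KinomeScan), compound at 1 μM. The read-out is kinase remaining bound, given as a percentage of the DMSO control. […]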

Experiment [9] addresses Serine/threonine-protein kinase 32C (Homo sapiens) (UniProt Q86UX6). In words: Binding affinity to wild-type human partial length YANK3 (M68 to G486 residues) expressed in bacterial expression system assessed as residual binding level at 1 uM by Kinomescan method relative to control.
The target of experiment [10] is Ephrin type-A receptor 5 (Homo sapiens) (UniProt P54756). In words: Binding affinity to wild-type human partial length EPHA5 (T627 to V930 residues) expressed in bacterial expression system assessed as residual binding level at 1 uM by Kinomescan method relative to control. The essentials: as §2
In experiment [11] the target is Fibroblast growth factor receptor 4 (Homo sapiens) (UniProt P22455). Kind of experiment: Binding affinity to wild-type human partial length FGFR4 (G402 to E713 residues) expressed in bacterial expression system assessed as residual binding level at 1 uM by Kinomescan method relative to control.
Fibroblast growth factor receptor 4 (Homo sapiens), sequence (P22455 22-802 limits assumed): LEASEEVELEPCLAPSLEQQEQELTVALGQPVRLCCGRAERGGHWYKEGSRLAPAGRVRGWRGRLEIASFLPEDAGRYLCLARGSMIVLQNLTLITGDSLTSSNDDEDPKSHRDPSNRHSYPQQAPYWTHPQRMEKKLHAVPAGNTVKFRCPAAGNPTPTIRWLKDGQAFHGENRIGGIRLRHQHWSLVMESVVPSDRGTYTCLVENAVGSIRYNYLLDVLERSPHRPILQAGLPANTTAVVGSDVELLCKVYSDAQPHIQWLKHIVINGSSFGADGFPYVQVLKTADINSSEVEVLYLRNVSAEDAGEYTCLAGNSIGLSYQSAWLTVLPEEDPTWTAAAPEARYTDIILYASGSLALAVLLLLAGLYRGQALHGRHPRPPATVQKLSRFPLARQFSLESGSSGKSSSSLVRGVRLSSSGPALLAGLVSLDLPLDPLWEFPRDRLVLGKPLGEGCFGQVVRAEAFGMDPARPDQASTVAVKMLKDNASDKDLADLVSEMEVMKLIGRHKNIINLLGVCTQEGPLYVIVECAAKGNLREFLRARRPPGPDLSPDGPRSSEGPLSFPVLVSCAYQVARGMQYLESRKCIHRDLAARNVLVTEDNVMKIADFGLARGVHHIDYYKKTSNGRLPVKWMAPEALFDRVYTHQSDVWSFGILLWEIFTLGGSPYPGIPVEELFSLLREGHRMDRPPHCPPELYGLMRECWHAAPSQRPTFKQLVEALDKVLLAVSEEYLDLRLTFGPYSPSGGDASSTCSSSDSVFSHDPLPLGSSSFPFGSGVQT
For experiment [12], the target named is Tyrosine-protein kinase Lck (Homo sapiens) (UniProt P06239). Kind of experiment: Binding affinity to wild-type human partial length LCK (R207 to P509 residues) expressed in bacterial expression system assessed as residual binding level at 1 uM by Kinomescan method relative to control. In outline: as §2
Experiment [13] deals with Serine/threonine-protein kinase N1 (Homo sapiens) (UniProt Q16512). In words: Binding affinity to wild-type human partial length PKN1 (E598 to C948 residues) expressed in bacterial expression system assessed as residual binding level at 1 uM by Kinomescan method relative to control. In outline: as §2
Serine/threonine-protein kinase N1 (Homo sapiens), sequence (Q16512 2-942 limits assumed): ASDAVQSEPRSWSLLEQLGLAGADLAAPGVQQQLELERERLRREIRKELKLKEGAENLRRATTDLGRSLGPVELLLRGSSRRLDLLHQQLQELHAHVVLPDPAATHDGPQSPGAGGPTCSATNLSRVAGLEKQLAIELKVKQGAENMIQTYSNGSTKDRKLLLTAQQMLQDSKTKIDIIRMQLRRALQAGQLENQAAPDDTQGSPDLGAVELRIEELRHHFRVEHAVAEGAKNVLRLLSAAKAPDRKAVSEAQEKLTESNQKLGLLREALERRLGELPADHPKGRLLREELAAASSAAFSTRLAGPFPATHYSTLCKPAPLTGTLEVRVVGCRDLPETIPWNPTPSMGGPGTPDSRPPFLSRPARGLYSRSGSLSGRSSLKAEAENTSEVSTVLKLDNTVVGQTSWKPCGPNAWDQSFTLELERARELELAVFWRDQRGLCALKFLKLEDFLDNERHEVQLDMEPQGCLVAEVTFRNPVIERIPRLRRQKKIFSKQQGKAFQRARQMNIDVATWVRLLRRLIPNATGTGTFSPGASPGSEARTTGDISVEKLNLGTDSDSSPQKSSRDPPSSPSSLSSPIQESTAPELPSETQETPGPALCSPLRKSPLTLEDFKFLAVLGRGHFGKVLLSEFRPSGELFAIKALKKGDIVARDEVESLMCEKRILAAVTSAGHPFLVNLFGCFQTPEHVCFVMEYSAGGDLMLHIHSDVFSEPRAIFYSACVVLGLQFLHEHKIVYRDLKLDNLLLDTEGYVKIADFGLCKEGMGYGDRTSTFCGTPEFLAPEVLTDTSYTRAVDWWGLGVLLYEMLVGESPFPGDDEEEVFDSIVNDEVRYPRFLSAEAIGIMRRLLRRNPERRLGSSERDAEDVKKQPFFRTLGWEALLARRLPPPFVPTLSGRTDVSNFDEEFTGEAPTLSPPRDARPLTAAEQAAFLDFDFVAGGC
The target in experiment [14] is Tyrosine-protein kinase receptor Tie-1 (Homo sapiens) (UniProt P35590). In words: Binding affinity to wild-type human partial length TIE1 (T819 to A1138 residues) expressed in bacterial expression system assessed as residual binding level at 1 uM by Kinomescan method relative to control. In outline:
(§3)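 Active site-directed competition binding panel (KinomeScan, 468 kinases). Test compound at 1 μM. Read-out is kinase binding remaining versus DMSO control, expressed as percent of control. Scores above 35% are treated as weak binding.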

Experiment [15] deals with Mast/stem cell growth factor receptor Kit (Homo sapiens) (UniProt P10721). Kind of experiment: Binding affinity to wild-type human partial length KIT (I571 to D952 residues) expressed in bacterial expression system assessed as residual binding level at 1 uM by Kinomescan method relative to control.
Experiment [16] has as its target Mitotic checkpoint serine/threonine-protein kinase BUB1 (Homo sapiens) (UniProt O43683). Kind of experiment: Binding affinity to wild-type human partial length BUB1 (Q724 to K1085 residues) expressed in mammalian expression system assessed as residual binding level at 1 uM by Kinomescan method relative to control. In outline: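 KinomeScan, an active site-directed competition binding panel of 468 kinases. The test compound was at 1 μM. The readout is remaining kinase binding as a percentage of the DMSO control. Scores above 35% were treated as weak binding and not listed.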

The target in experiment [17] is cGMP-dependent protein kinase 2 (Homo sapiens) (UniProt Q13237). Kind of experiment: Binding affinity to wild-type human partial length PRKG2 (S422 to F762 residues) expressed in mammalian expression system assessed as residual binding level at 1 uM by Kinomescan method relative to control.
Experiment [18] deals with Bone morphogenetic protein receptor type-1A (Homo sapiens) (UniProt P36894). In words: Binding affinity to wild-type human partial length BMPR1A (Q214 to I532 residues) expressed in bacterial expression system assessed as residual binding level at 1 uM by Kinomescan method relative to control.
Experiment [19] concerns the target Serine/threonine-protein kinase WNK4 (Homo sapiens) (UniProt Q96J92). In words: Binding affinity to wild-type human partial length WNK4 (A31 to D461 residues) expressed in mammalian expression system assessed as residual binding level at 1 uM by Kinomescan method relative to control. The essentials:
as §3

The test system of experiment [20] is Tyrosine-protein kinase ABL1 (Homo sapiens), P00519 [F317I]. Kind of experiment: Binding affinity to human phosphorylated ABL1 F317I mutant (S229 to K512 residues) expressed in mammalian expression system assessed as residual binding level at 1 uM by Kinomescan method relative to control. In outline:
as §1

Serine/threonine-protein kinase MARK2 (Homo sapiens), sequence (Q7KZI7 whole entry, the tested form may be a part): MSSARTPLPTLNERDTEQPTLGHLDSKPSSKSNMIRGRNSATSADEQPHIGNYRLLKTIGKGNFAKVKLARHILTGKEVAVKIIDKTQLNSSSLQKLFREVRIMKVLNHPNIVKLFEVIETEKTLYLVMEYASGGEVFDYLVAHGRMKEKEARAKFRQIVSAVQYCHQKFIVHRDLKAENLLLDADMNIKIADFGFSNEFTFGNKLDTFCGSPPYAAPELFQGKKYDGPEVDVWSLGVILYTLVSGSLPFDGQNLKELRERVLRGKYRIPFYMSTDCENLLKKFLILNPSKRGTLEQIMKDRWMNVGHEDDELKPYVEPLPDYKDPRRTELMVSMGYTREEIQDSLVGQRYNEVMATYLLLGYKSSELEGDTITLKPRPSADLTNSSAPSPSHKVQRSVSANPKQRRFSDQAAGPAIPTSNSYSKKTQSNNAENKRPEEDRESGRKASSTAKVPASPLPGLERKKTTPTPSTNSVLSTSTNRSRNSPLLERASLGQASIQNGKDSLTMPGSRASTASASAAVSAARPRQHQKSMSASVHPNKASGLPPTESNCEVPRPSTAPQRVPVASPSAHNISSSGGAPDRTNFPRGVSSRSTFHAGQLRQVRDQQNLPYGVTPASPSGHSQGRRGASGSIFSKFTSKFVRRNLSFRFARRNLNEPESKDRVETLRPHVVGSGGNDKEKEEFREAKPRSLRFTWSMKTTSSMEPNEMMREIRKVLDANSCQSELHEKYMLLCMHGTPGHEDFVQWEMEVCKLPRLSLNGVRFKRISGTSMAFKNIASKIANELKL
Mitotic checkpoint serine/threonine-protein kinase BUB1 (Homo sapiens), sequence (O43683 whole entry, looked up, the tested form may be a part): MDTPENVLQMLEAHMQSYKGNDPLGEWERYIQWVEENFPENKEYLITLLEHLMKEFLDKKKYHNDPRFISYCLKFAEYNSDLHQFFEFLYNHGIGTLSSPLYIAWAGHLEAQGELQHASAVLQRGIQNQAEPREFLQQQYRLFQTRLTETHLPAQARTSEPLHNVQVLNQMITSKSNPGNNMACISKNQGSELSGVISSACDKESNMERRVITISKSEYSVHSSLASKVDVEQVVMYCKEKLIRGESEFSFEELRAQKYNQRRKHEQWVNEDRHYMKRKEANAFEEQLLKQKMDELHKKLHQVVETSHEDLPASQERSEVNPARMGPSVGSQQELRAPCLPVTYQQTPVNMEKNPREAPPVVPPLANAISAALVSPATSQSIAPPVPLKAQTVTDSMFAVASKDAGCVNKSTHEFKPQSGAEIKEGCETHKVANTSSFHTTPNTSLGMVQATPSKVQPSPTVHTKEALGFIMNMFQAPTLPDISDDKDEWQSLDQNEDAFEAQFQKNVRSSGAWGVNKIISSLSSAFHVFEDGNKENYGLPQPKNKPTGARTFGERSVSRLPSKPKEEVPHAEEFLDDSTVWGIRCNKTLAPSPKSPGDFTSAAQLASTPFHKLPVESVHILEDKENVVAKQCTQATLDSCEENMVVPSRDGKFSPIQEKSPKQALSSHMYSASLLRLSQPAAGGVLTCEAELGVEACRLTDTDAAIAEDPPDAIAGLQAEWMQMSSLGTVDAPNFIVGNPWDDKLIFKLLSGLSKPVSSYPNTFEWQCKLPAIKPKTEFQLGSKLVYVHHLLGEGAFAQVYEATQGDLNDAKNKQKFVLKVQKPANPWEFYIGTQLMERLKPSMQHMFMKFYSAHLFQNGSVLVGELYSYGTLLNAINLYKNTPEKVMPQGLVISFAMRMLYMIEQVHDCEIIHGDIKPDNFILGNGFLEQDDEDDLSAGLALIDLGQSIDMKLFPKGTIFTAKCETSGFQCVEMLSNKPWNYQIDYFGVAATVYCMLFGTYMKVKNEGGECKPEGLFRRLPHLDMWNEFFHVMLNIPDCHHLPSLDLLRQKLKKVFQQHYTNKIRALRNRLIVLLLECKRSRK
Serine/threonine-protein kinase 32C (Homo sapiens), sequence (Q86UX6 whole entry, the tested form may be a part): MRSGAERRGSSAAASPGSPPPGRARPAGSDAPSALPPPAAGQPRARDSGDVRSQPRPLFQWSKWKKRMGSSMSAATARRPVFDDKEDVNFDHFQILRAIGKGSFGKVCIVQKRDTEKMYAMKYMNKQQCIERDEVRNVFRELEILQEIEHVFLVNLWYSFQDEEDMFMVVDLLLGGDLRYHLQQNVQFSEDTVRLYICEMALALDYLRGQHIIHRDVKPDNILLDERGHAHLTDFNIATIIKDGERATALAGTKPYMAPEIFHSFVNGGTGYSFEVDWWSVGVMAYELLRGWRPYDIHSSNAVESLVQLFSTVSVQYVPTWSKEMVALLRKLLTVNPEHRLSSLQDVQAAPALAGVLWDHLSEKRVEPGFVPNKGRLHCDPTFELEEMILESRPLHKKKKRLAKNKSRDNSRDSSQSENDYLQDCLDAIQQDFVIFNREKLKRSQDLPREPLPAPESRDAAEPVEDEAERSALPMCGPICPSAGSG

As for `C=CC(=O)Nc1ccccc1Nc1nc(Nc2ccc(N3CCN(C)CC3)cc2)ncc1C(=O)Nc1c(C)cccc1Cl`, the Activity in experiment [1] was determined as 100%; in experiment [2], 62%; in experiment [3] it was 100%; in experiment [4], 100%; in experiment [5] it was 100%; in experiment [7] it was 100%. The Activity came out at 90% in experiment [8]; 100% in experiment [9]; 78% in experiment [10]; 100% in [11]; 0.25% in experiment [12]; 83% in experiment [13]. For the same molecule, the Activity was found to be 83% in experiment [14]; 40% in experiment [15]; 88% in experiment [16]; 100% in experiment [17]; 100% in experiment [18]; 97% in [19]. Also, the Activity in experiment [20] was found to be 6.9%. In experiment [6], the inhibition result was “inactive”.
